Experimental data as given in ChEMBL document CHEMBL1149232, “An aminomethylpyrimidine DPP-IV inhibitor with improved properties” (Bioorg Med Chem Lett, 2004).

Assays:
[1] = Octanol water partition coefficient was determined at pH 7.4; type: physicochemical
[2] = target: Cytochrome P450 3A4 (Homo sapiens, UniProt P08684); assay: Inhibition of human liver microsome Cytochrome P3A4; type: microsomes
Outline: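 CYP3A4 inhibition was measured by a published fluorometric method using BFC as the substrate.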

Chain of Cytochrome P450 3A4 (P08684 whole entry): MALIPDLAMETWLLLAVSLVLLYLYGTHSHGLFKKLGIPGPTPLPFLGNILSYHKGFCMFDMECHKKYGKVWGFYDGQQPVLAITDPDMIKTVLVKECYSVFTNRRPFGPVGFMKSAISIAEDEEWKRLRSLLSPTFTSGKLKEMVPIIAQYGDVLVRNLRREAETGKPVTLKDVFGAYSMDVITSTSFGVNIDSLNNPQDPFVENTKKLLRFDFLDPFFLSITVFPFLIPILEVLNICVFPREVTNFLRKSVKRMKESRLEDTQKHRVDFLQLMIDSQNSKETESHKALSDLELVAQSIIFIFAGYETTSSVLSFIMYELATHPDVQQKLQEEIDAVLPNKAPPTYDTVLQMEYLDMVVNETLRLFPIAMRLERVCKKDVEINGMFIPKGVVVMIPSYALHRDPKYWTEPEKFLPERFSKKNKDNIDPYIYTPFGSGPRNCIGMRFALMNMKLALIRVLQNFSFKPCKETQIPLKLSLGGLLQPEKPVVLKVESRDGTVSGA

Compound	logD [1]	IC50 [2] [µM]
COc1nc(N)c(CN)c(-c2ccc(Cl)cc2Cl)n1	1.6	
NCc1c(N)nc(-c2ccccc2)nc1-c1ccc(Cl)cc1Cl	3	5.4
NCc1c(N)nc(N)nc1-c1ccc(Cl)cc1Cl	0.4	
Cc1nc(N)c(CN)c(-c2ccc(Cl)cc2Cl)n1	1.4	
